Substitutions are numbered along the chain they refer to. Each block holds one molecule with its values, some of them ahead of it. Square brackets hold non-standard residues; d marks the D form. Ends that are not written are not given here. * marks the point of attachment. Biotin = O=C1N[C@H]2[C@H](CS[C@H]2CCCCC(=O)*)N1; pS = N[C@@H](COP(=O)(O)O)C(=O)O
Experiments:
[1] = target: biotinylated STARD3 FFAT peptide (residues 200-216), pS209 (human); test: SPR
[2] = target: biotinylated STARD3 FFAT peptide (residues 200-216), pS209 + pS213 (human); test: SPR
[3] = target: T1, recombinant MSP domain of MOSPD2 (315-445) (human, UniProt Q8NHP6 315-445); test: crystal structure
T1 sequence (looked up): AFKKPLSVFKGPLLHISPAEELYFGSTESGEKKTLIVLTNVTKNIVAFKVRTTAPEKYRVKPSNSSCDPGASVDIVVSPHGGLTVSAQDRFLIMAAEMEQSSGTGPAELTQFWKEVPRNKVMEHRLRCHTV

[4] = target: T2, recombinant MSP domain of MOSPD2 K363L (human, UniProt Q8NHP6 282-490, K363L); test: pull-down
T2 sequence (looked up): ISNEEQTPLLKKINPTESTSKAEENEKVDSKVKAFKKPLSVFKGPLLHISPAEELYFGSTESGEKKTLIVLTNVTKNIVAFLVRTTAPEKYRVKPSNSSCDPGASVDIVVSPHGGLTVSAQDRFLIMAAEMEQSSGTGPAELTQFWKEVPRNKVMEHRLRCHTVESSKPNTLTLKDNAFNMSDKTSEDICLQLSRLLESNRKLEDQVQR

[5] = target: T3, recombinant MSP domain of VAP-A (8-212), C-terminal His6 (human, UniProt Q9P0L0 8-212); test: pull-down
T3 sequence (looked up): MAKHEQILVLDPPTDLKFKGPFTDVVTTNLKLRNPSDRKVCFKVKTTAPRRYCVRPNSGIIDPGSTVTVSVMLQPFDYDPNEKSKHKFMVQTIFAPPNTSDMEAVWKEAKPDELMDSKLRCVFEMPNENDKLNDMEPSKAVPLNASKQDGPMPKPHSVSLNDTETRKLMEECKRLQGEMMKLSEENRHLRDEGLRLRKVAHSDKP

[6] = target: recombinant MSP domain of VAP-B (1-210), C-terminal His6 (human, UniProt O95292 1-210); test: pull-down
recombinant MSP domain of VAP-B (1-210), C-terminal His6, sequence (O95292 1-210): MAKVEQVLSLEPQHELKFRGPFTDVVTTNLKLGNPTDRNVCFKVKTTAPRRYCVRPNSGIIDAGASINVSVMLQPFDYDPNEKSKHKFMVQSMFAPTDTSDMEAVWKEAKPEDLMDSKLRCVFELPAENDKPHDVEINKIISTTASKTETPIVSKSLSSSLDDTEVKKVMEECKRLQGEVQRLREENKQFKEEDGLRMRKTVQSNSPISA

[7] = target: T4, recombinant MSP domain of MOSPD2 (282-490), C-terminal His6 (human, UniProt Q8NHP6 282-490); test: pull-down
T4 sequence (looked up): T2 sequence (looked up) with L82K

[8] = target: T5, recombinant MSP domain of VAP-A K50L (human, UniProt Q9P0L0 8-212, K50L); test: pull-down
T5 sequence (looked up): T3 sequence (looked up) with K43L

[9] = target: recombinant MSP domain of VAP-B K43L (human, UniProt O95292 1-210, K43L); test: pull-down
recombinant MSP domain of VAP-B K43L, sequence (O95292 1-210 K43L): as the sequence (O95292 1-210) above, with K43L counted along it

[10] = target: T3, recombinant MSP domain of VAP-A …; test: crystal structure
[11] = DHE transport assay between liposomes; format: biochemical; settings: per cSTD3; absence of functional VAP; 37°C; n = 4
Method in brief: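 LA liposomes (DOPC, 3 mol% MPB-PE; 62.5 µM total lipids final) were preincubated 5 min with 475 nM cSTD3 or pS209 cSTD3 in TN3 buffer (50 mM Tris-HCl pH 8, 75 mM NaCl) at 37°C with stirring. Read-out was DNS-PE emission at 525 nm with excitation at 310 nm. Transport was expressed as mol% DHE = 10×(F−F0)/(Fmax−F0), with F0 set by 10 mM methyl-β-cyclodextrin.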

Kd [1]: 1.1 µM
Kd [2]: 0.35 µM
Molecule: recombinant MSP domain of MOSPD2 (282-490), C-terminal His6 (from UniProt Q8NHP6 282-490) (domain or fragment)

Kd [1]: 5.6 µM
Molecule: recombinant MSP domain of VAP-A (8-212), C-terminal His6 (from UniProt Q9P0L0 8-212) (domain or fragment)

Kd [1]: 7.1 µM
Molecule: recombinant MSP domain of VAP-B (1-210), C-terminal His6 (from UniProt O95292 1-210) (domain or fragment)

binding result [3]: binds
B1: phosphorylated FFAT peptide of STARD3 used for crystallisation with MOSPD2 (CLFSGALpSEGQFYpSPPEpSFAG) (peptide)
peptide: CLFSGAL[pS]EGQFY[pS]PPE[pS]FAG

binding result [4]: binds
binding result [5]: binds
binding result [6]: binds
binding result [7]: binds
binding result [8]: binds
binding result [9]: binds
B2: biotinylated ORP1 FFAT peptide (residues 469-485) (peptide)
peptide: Biotin-GAMRSILSEDEFYDALSDSES

binding result [4]: binds
B3: biotinylated STARD3 FFAT peptide (residues 200-216), pS209 + pS213 (peptide)
peptide: Biotin-GAMRGALSEGQFY[pS]PPE[pS]FAG

binding result [10]: binds
B4: phosphorylated FFAT peptide of STARD3 used for crystallisation with VAP-A (GALpSEGQFYpSPPEpSFAG) (peptide)
peptide: GAL[pS]EGQFY[pS]PPE[pS]FAG

B5: cSTD3 (protein)
chain: CLFSGALSEGQFYSPPESFAGSDNESDEEVAGKKSFSAQEREYIRQGKEATAVVDQILAQEENWKFEKNNEYGDTVYTIEVPFHGKTFILKTFLPCPAELVYQEVILQPERMVLWNKTVTACQILQRVEDNTLISYDVSAGAAGGVVSPRDFVNVRRIERRRDRYLSSGIATSHSAKPPTHKYVRGENGPGGFIVLKSASNPRVCTFVWILNTDLKGRLPRYLIHQSLAATMFEFAFHLRQRISELGARA
modifications: left off: GST, N-terminal, cleaved
Initial DHE transport rate [11]: 10.45 DHE molecules/min
